The target in data set [1] is T1, ATP-dependent translocase ABCB1 (Homo sapiens, UniProt P08183). Description: Inhibition of P-gp in human MCF7/ADR cells assessed as reversal of multidrug resistance by measuring relative enhancement intensity for adriamycin-induced cytotoxicity at 10 uM after 48 hrs by SRB colorimetric assay. Set-up: scale not given: the % may be the effect or the level left. The settings on record: nci/adr-res. In kind it is cell-based. A general note: Sulforhodamine B stains cellular protein and so reports cell mass.

Data set [2] addresses T1, ATP-dependent translocase ABCB1. Put plainly: Inhibition of P-gp in human MCF7/ADR cells assessed as mean fluorescence intensity of cells at 10 uM pre-treated for 1 hr at 37 degC followed by incubation with Rh123 for 1 hr by flow cytometry (reference value: 108.1 +/- 43.9 No unit). The settings on record: nci/adr-res. In kind it is cell-based. A general note: In flow cytometry, cells or beads pass a laser one at a time.

A further data set concerns NCI/ADR-RES. Put plainly: Inhibition of P-gp in human MCF7/ADR cells assessed as reversal of multidrug resistance at 10 uM by measuring ratio of EC50(adriamycin)/EC50(adriamycin + compound) after 48 hrs by SRB colorimetric assay. Format: cell-based.
The target of data set [3] is T1, ATP-dependent translocase ABCB1. Put plainly: Inhibition of P-gp in human MCF7/ADR cells assessed as side scatter count of cells at 20 uM pre-treated for 1 hr at 37 degC followed by incubation with Rh123 for 1 hr by flow cytometry (reference value: 100.6 No unit). In kind it is cell-based. Conditions: nci/adr-res.
Data set [4] shares this target. Put plainly: Inhibition of P-gp in human MCF7/ADR cells assessed as peak fluorescence intensity of cells at 10 uM pre-treated for 1 hr at 37 degC followed by incubation with Rh123 for 1 hr by flow cytometry (reference value: 87.3 No unit). In kind it is cell-based. The settings on record: nci/adr-res.
The test system of another data set is MCF7. Description: Cytotoxicity against human MCF7 cells assessed as reduction in cell viability after 48 hrs by SRB colorimetric assay. Conditions: MCF7, 48 h. Format: functional, cell-based. The essentials:
(§1)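 MCF-7 from ATCC and its stepwise ADR-selected resistant subline, grown in RPMI-1640 with 10% FBS and penicillin/streptomycin at 37 °C, 5% CO2. 1 × 10^4 cells/well exposed to graded compound concentrations for 48 h. Cells fixed with 10% TCA, stained with 0.4% SRB in 1% acetic acid, dye extracted with 10 mM Tris base, OD read at 490 nm. Taxol positive control.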

Data set [5] addresses T1, ATP-dependent translocase ABCB1. Description: Inhibition of P-gp in human MCF7/ADR cells assessed as side scatter count of cells at 10 uM pre-treated for 1 hr at 37 degC followed by incubation with Rh123 for 1 hr by flow cytometry (reference value: 100.6 No unit). In kind it is cell-based. Conditions: nci/adr-res.
Data set [6] shares this target. Description: Inhibition of P-gp in human MCF7/ADR cells assessed as peak fluorescence intensity of cells at 20 uM pre-treated for 1 hr at 37 degC followed by incubation with Rh123 for 1 hr by flow cytometry (reference value: 87.3 No unit). In kind it is cell-based. Conditions: nci/adr-res.
Data set [7] shares this target. Put plainly: Inhibition of P-gp in human MCF7/ADR cells assessed as forward scatter count of cells at 2 uM pre-treated for 1 hr at 37 degC followed by incubation with Rh123 for 1 hr by flow cytometry (reference value: 142.5 No unit). In kind it is cell-based. The settings on record: nci/adr-res.
Data set [8] has the same target. Description: Inhibition of P-gp in human MCF7/ADR cells assessed as mean fluorescence intensity of cells at 2 uM pre-treated for 1 hr at 37 degC followed by incubation with Rh123 for 1 hr by flow cytometry (reference value: 108.1 +/- 43.9 No unit). Format: cell-based. Conditions: nci/adr-res.
A short description of data set [9]: Cytotoxicity against human MCF7/ADR cells assessed as reduction in cell viability after 48 hrs by SRB colorimetric assay. Conditions: NCI/ADR-RES. In kind it is functional, cell-based. The essentials:
as §1

The target of data set [10] is T1, ATP-dependent translocase ABCB1. Put plainly: Inhibition of P-gp in human MCF7/ADR cells assessed as mean fluorescence intensity of cells pre-treated for 1 hr at 37 degC followed by incubation with Rh123 for 1 hr by flow cytometry. Conditions: nci/adr-res. In kind it is cell-based.
The target is the same in data set [11]. Put plainly: Inhibition of P-gp in human MCF7/ADR cells assessed as mean fluorescence intensity of cells at 20 uM pre-treated for 1 hr at 37 degC followed by incubation with Rh123 for 1 hr by flow cytometry (reference value: 108.1 +/- 43.9 No unit). Conditions: nci/adr-res. Format: cell-based.
The target is the same in data set [12]. Description: Inhibition of P-gp in human MCF7/ADR cells assessed as side scatter count of cells at 2 uM pre-treated for 1 hr at 37 degC followed by incubation with Rh123 for 1 hr by flow cytometry (reference value: 100.6 No unit). Format: cell-based. The settings on record: nci/adr-res.
The target is the same in data set [13]. Put plainly: Inhibition of P-gp in human MCF7/ADR cells assessed as peak fluorescence intensity of cells at 2 uM pre-treated for 1 hr at 37 degC followed by incubation with Rh123 for 1 hr by flow cytometry (reference value: 87.3 No unit). Format: cell-based. The settings on record: nci/adr-res.
Data set [14] shares this target. Description: Inhibition of P-gp in human MCF7/ADR cells assessed as forward scatter count of cells at 20 uM pre-treated for 1 hr at 37 degC followed by incubation with Rh123 for 1 hr by flow cytometry (reference value: 142.5 No unit). The settings on record: nci/adr-res. In kind it is cell-based.
Data set [15] shares this target. Put plainly: Inhibition of P-gp in human MCF7/ADR cells assessed as forward scatter count of cells at 10 uM pre-treated for 1 hr at 37 degC followed by incubation with Rh123 for 1 hr by flow cytometry (reference value: 142.5 No unit). In kind it is cell-based. The settings on record: nci/adr-res.
Data set [16] can be described thus: Lipophilicity, log P of the compound. In kind it is physicochemical. The settings on record: octanol/water.
Data set [17] is described as follows: Inhibition of P-gp in human MCF7/ADR cells assessed as reversal of multidrug resistance at 10 uM by measuring EC50 for adriamycin-induced cytotoxicity after 48 hrs by SRB colorimetric assay. The settings on record: nci/adr-res.

T1 sequence (P08183 whole entry): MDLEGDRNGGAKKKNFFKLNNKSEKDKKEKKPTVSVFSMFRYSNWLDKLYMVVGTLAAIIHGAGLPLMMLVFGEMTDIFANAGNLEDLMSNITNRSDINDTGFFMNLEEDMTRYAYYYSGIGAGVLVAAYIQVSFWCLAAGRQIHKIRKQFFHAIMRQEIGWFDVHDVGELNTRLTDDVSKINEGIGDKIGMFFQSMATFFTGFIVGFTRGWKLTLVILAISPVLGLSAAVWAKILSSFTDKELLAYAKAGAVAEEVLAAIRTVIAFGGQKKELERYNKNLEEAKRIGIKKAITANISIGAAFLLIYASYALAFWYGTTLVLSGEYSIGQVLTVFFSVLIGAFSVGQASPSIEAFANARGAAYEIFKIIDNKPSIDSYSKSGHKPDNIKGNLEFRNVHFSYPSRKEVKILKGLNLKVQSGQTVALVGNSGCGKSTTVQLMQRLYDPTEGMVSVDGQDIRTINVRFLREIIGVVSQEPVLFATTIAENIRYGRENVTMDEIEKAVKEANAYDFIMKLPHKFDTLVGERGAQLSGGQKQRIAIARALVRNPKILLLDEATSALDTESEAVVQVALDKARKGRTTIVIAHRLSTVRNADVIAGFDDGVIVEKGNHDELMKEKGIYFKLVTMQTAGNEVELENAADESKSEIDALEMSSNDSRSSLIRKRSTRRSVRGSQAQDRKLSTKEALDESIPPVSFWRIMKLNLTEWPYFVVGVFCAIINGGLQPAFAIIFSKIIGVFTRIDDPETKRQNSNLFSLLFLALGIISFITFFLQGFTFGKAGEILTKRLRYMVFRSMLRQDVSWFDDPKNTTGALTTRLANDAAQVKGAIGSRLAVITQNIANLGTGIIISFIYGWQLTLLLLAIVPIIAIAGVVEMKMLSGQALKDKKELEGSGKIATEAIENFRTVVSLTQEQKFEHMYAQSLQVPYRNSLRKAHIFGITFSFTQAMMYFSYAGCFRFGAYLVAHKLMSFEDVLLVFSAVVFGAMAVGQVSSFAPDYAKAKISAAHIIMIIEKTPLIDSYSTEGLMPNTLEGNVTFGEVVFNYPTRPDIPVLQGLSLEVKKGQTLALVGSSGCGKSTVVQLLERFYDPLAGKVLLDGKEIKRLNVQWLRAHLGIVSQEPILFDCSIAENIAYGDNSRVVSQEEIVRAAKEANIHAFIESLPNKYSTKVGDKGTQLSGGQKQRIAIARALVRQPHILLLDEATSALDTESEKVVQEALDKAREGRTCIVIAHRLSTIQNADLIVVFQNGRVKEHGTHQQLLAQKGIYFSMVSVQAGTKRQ

A word on the IC50: it is the concentration that inhibits the measured activity by half. In the case of `C=C1CC[C@H]2[C@@H](/C=C(\C)C(=O)[C@@]3(O)C[C@H](C)[C@H](OC(=O)CC)[C@@H]3[C@H]1OC(=O)Cc1cccc3ccccc13)C2(C)C`, the Activity was determined as 14.4% in [1]; 100.9 in data set [3]; 188.2 in [4]; 101.2 in data set [5]; 235.8 in data set [6]; 138.5 in [7]. The Activity in [12] stood at 94.8; in data set [13] it was 143.5; in [14], 131.4; in data set [15], 137.9. Besides, the values for the Flu intensity in [2], in [8] and in data set [11] were 167.8, 149.4 and 204.6, respectively. The Ratio EC50 in the data set on NCI/ADR-RES is 28.6. The IC50 with MCF7 is 9.73 µM; in [9], 75.7 µM. In addition, the “inhibition (INH)” value in [10] is recorded as “Dose-dependent effect”.
As usually defined, the logP is the decadic logarithm of the partition coefficient of the neutral form, usually between octanol and water. One may read the EC50 as the concentration giving half of the maximal effect. For the compound `C=C1CC[C@H]2[C@@H]([C@@H]3O[C@]4(C[C@H](C)[C@H](OC(C)=O)[C@@H]4[C@H]1OC(C)=O)C(=O)[C@H]3C)C2(C)C`, in data set [1], the Activity was found to be 13%. The Ratio EC50 in the data set with NCI/ADR-RES was 10.7. Also, the IC50 in the data set on MCF7 was 12.7 µM; in [9], > 100 µM. The compound further registered a logP in data set [16] of 3.4. For the same compound, the EC50 in [17] is 3.23 µM.
Take `C=C1CC[C@H]2[C@@H](/C=C(\C)C(=O)[C@@]3(O)C[C@H](C)[C@H](OC(=O)c4ccccc4)[C@@H]3[C@H]1OC(=O)c1ccccc1)C2(C)C`: the Activity in data set [1] was found to be 23.9%; in data set [3] it was 102; in data set [4] it was 215.4; in data set [5], 104.4; in [6], 196.8; in data set [7], 146.8. Also, the Activity in data set [12] is on record as 102.7; in data set [13], 215.4; in data set [14], 148.1; in data set [15] it was 144.5. Besides, the Flu intensity in data set [2] is reported as 204.8; in data set [8], 197.5; in data set [11] it was 204.8. For the same compound, the Ratio EC50 in the data set with NCI/ADR-RES stood at 34.4. Further, the IC50 in the data set with MCF7 was 13.2 µM; in [9], 63.8 µM.
As to `C=C1CC[C@H]2[C@@H](/C=C(\C)C(=O)[C@@]3(O)C[C@H](C)[C@H](O)[C@@H]3[C@H]1OC(=O)Cc1cccc3ccccc13)C2(C)C`, the Activity in data set [1] is listed as 15.5%; in data set [3], 94.2; in data set [4], 196.8; in [5], 102.2; in [6], 205.9; in data set [7] it was 134.9. Besides, the Activity came out at 96.3 in [12], 131.1 in data set [13], 138.7 in data set [14] and 148.5 in [15]. Moreover, the Flu intensity in data set [2] is on record as 168.1; in data set [8], 141.1; in data set [11] it was 182.1. The Ratio EC50 with NCI/ADR-RES turned out to be 16. The values for the IC50 (with MCF7; in [9]) were 10.5 µM and 33.7 µM, respectively.

The values above are taken from ChEMBL document CHEMBL3425486, “Lathyrol diterpenes as modulators of P-glycoprotein dependent multidrug resistance: structure-activity relationship studies on Euphorbia factor L3 derivatives” (J Med Chem, 2015).
